Published values pooled from the literature.
Lines come from different studies, so protocols differ.
HTR2A: 5-hydroxytryptamine receptor 2A (HTR2A, Homo sapiens, UniProt P28223)
PFF0160c: Dihydroorotate dehydrogenase (quinone), mitochondrial (PFF0160c, Plasmodium falciparum, UniProt Q08210)

SMILES	target	effect on	action	method	IC50
COc1ccc(COCCN(C)C(C)Cc2ccc(O)cc2)cc1 (stereo not shown)	HTR2A	calcium signal	antagonist	–	16.9 µM
Cn1nccc1[C@]1(CNC(=O)c2ccc(F)c(F)c2-c2ccc(C(F)(F)F)cc2)NC(=O)NC1=O	Mucosa-associated lymphoid tissue lymphoma translocation protein 1 (MALT1, Homo sapiens, UniProt Q9UDY8)	enzyme activity	inhibitor	–	> 100 µM
Cn1nc2c(=O)n(C3CC3)cnc2c1[C@](O)(c1ccc(C(F)(F)F)c(C#N)c1)C(F)(F)F	PFF0160c	enzyme activity	inhibitor	–	0.0126 µM
Cc1nc(Nc2ccc(CC(=O)O)cc2)nc(Nc2ccc(F)c(C(F)(F)F)c2)c1C	cGMP-specific 3',5'-cyclic phosphodiesterase (PDE5A, Homo sapiens, UniProt O76074)	enzyme activity	inhibitor	FP	~1.5 µM
CC(C)N(CCc1c[nH]c2cccc(OC(=O)CCCC(=O)O)c12)C(C)C	HTR2A	ligand displacement	–	radioligand	5.7 µM
CNC(=O)c1ccc(-c2cnn3ccc(C(=O)N(C)c4ccc(Cl)c(C(=O)O)c4)cc23)cc1	Thromboxane A2 receptor (TBXA2R, Homo sapiens, UniProt P21731)	cell-free assay	–	–	> 30 µM
CCn1cnc2c([C@@](O)(CC)c3ccc(C(F)(F)F)nc3)n(C)nc2c1=O	PFF0160c	enzyme activity	inhibitor	–	0.056 µM
Oc1ccc(C2=CCN(CC3CC34CC4)CC2)cc1 (stereo not shown)	HTR2A	calcium signal	antagonist	–	6.23 µM
Cn1nc2c(=O)n(C3CC3)ccc2c1[C@](O)(c1ccc(C(F)(F)F)c(C#N)c1)C1CC1	PFF0160c	enzyme activity	inhibitor	–	0.02 µM
COC(=O)c1cc(N(C)C(=O)c2ccn3ncc(-c4ccc(C(=O)O)cc4)c3c2)ccc1Cl	Serine/threonine-protein kinase WNK1 (WNK1, Homo sapiens, UniProt Q9H4A3)	enzyme activity	inhibitor	–	> 30 µM
